Results taken from ChEMBL document CHEMBL1158698, “Chinikomycins A and B: isolation, structure elucidation, and biological activity of novel antibiotics from a marine Streptomyces sp. isolate M045” (J Nat Prod, 2005).
In brackets after ≈: the same amount, converted by molar mass. Activity calls are given as the source filed them. The rule behind the calls is not given here.

How the values were obtained:
[1] = Antitumor activity against human LXFL 529L cells; assay type: functional, cell-based
[2] = Antitumor activity against human RXF 944L cells; assay type: functional, cell-based
Rhizomucor miehei [3] = test: Antimicrobial activity against Mucor miehei at 40 ug/plate; assay type: functional, organism-based
Outline: (§1)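 Agar plate diffusion test. The stated amount of compound is applied per test plate seeded with the named bacterium, alga or fungus. The read-out is the diameter of the growth-inhibition zone, in mm.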

Bacillus subtilis [4] = test: Antimicrobial activity against Bacillus subtilis at 40 ug/plate; assay type: functional, organism-based; outline: as §1
[5] = Antitumor activity against human UXF 1138L cells; assay type: functional, cell-based
[6] = Antitumor activity against human LXFA 629L cells; assay type: functional, cell-based
Chlorella vulgaris [7] = test: Antimicrobial activity against Chlorella vulgaris at 40 ug/plate; assay type: functional, organism-based; outline: as §1
Chlorella sorokiniana [8] = test: Antimicrobial activity against Chlorella sorokiniana at 40 ug/plate; assay type: functional, organism-based; outline: as §1
Escherichia coli [9] = test: Antimicrobial activity against Escherichia coli at 40 ug/plate; assay type: functional, organism-based; outline: as §1
Candida albicans [10] = test: Antimicrobial activity against Candida albicans at 40 ug/plate; assay type: functional, organism-based; outline: as §1
[11] = test system: Encephalomyocarditis virus; test: Antiviral activity against EMC virus infected in human A549 cells assessed as protection against virus-induced cytopathic effect at 100 ug/ml; assay type: functional, organism-based
Staphylococcus aureus [12] = test: Antimicrobial activity against Staphylococcus aureus at 40 ug/plate; assay type: functional, organism-based; outline: as §1
[13] = Antitumor activity against human MAXF 401NL cells; assay type: functional, cell-based
[14] = test system: Streptomyces viridochromogenes; test: Antimicrobial activity against Streptomyces viridochromogenes Tu 57 at 40 ug/plate; assay type: functional, organism-based; outline: as §1
[15] = Antitumor activity against human MEXF 462NL cells; assay type: functional, cell-based
Desmodesmus subspicatus [16] = test: Antimicrobial activity against Scenedesmus subspicatus at 40 ug/plate; assay type: functional, organism-based; outline: as §1
Rhizomucor miehei [17] = test: Antimicrobial activity against Mucor miehei at 10 ug/plate; assay type: functional; outline: as §1
Chlorella sorokiniana [18] = test: Antimicrobial activity against Chlorella sorokiniana at 10 ug/plate; assay type: functional; outline: as §1
[19] = test system: Streptomyces viridochromogenes; test: Antimicrobial activity against Streptomyces viridochromogenes Tu 57 at 10 ug/plate; assay type: functional; outline: as §1
Candida albicans [20] = test: Antimicrobial activity against Candida albicans at 10 ug/plate; assay type: functional; outline: as §1
Bacillus subtilis [21] = test: Antimicrobial activity against Bacillus subtilis at 10 ug/plate; assay type: functional; outline: as §1
Desmodesmus subspicatus [22] = test: Antimicrobial activity against Scenedesmus subspicatus at 10 ug/plate; assay type: functional; outline: as §1
Staphylococcus aureus [23] = test: Antimicrobial activity against Staphylococcus aureus at 10 ug/plate; assay type: functional; outline: as §1
Escherichia coli [24] = test: Antimicrobial activity against Escherichia coli at 10 ug/plate; assay type: functional; outline: as §1
Chlorella vulgaris [25] = test: Antimicrobial activity against Chlorella vulgaris at 10 ug/plate; assay type: functional; outline: as §1

IC50 [1] [µg/mL] | IC50 [2] [µg/mL] | IC50 [5] [µg/mL] | IC50 [6] [µg/mL] | IC50 [13] [µg/mL] | IC50 [15] [µg/mL] | SMILES | Activity (Rhizomucor miehei [3]) | Activity (Bacillus subtilis [4]) | Activity (Chlorella vulgaris [7]) | Activity (Chlorella sorokiniana [8]) | Activity (Escherichia coli [9]) | Activity (Candida albicans [10]) | Activity [11] | Activity (Staphylococcus aureus [12]) | Activity [14] | Activity (Desmodesmus subspicatus [16]) | further results
> 6 | 4.02 (≈ 7.06 µM) | > 6 | > 6 | 2.41 (≈ 4.23 µM) | 4.15 (≈ 7.29 µM) | CCCC[C@@H](C)/C=C(C)/C=C(\C)C(=O)Nc1cc(O)c(/C=C/C=C/C=C/C(=O)NC2=C(O)CCC2=O)c(Cl)c1O [CHINIKOMYCIN A] | inactive | inactive | inactive | inactive | inactive | inactive | inactive | inactive | inactive | inactive | 
 |  |  |  |  |  | CCCC[C@@H](C)/C=C(C)/C=C(\C)C(=O)NC1=C[C@@](O)(/C=C/C=C/C=C/C(=O)NC2=C(O)CCC2=O)[C@@H]2O[C@@H]2C1=O [MANUMYCIN A] |  |  |  |  |  |  |  |  |  |  | inhibition zone (IZ) (Rhizomucor miehei [17]): 16 mm; inhibition zone (IZ) (Chlorella sorokiniana [18]): 16 mm; inhibition zone (IZ) [19]: 16 mm; inhibition zone (IZ) (Candida albicans [20]): 16 mm; inhibition zone (IZ) (Bacillus subtilis [21]): 16 mm; inhibition zone (IZ) (Desmodesmus subspicatus [22]): 16 mm; inhibition zone (IZ) (Staphylococcus aureus [23]): 16 mm; inhibition zone (IZ) (Escherichia coli [24]): 16 mm; inhibition zone (IZ) (Chlorella vulgaris [25]): 16 mm
> 6 | > 6 | > 6 | > 6 | 3.04 (≈ 5.36 µM) | > 6 | CCCC[C@@H](C)/C=C(C)/C=C(\C)C(=O)NC1=CC(=O)C(/C=C/C=C/C=C/C(=O)NC2=C(O)CCC2=O)=C(Cl)C1=O [CHINIKOMYCIN B] | inactive | inactive | inactive | inactive | inactive | inactive | inactive | inactive | inactive | inactive | 
